# Screening results (PubChem BioAssay)
# Hits are enriched below; roughly 1.3% of the tested compounds scored in any of these assays.
# PAX8 reporter – inhibitors of PAX8-driven TPO luciferase reporter, primary screen, RMG-I cells, single concentration. SteadyGlo, 24 h. inhibition, % at 12.6 µM. hit rate 1.2% among 360,000. AID 652154, 2013;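 active = mean replicate inhibition at least 60% with every replicate also reaching 60%; inconclusive = only one of the two criteria is met; inactive = mean below 60% and not all replicates reaching 60%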;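 also: luciferase light reporting Pax8 driven TPO promoter activity; plate controls were median of neutral control wells for no effect and mitoxantrone controls for full effect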
# RAD54 inh – inhibitors of human RAD54 branch migration, primary screen, biochemical, fluorescence, single point | RAD54 Holliday junction branch migration, FAM/BHQ fluorescence | inhibition, % at 10.4 µM | DNA repair and recombination protein RAD54-like (Homo sapiens), Q92698 | hit rate 0.14% among 360,000;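 active = mean normalized replicate activity at least 40 and at least half of replicates scoring 40 or more; inconclusive = only one of the two criteria met; inactive = mean below 40 and under half of replicates reaching 40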;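 also: 0% = median of neutral control wells and 100% = median of positive control wells; inhibitors cause a drop in the FAM fluorescence signal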
# FN deposition inh – inhibitors of fibronectin matrix deposition, primary screen, AH1F cells, Alexa488-fibronectin fluorescence, plate reader; AH1F fibroblasts, overnight; inhibition, % at 12.6 µM; hit rate 0.086% among 350,000;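 active = mean inhibition across replicates of 30% or more, regardless of how many single replicates reach that level; inconclusive = mean under 30% yet at least half of replicates reach 30%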;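 also: positive control wells lacked labelled fibronectin entirely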
#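 Schedule: 1 h cell adhesion before compound, then overnight fibronectin incubation; test system: AH1F fibroblast monolayer depositing Alexa488-labelled fibronectin into matrix; quantity: 10000 AH1F cells per well; probe or stimulus: fluorescent fibronectin at 24 nM final; signal: fluorescence, ex 485 nm, em 525 nm; evaluation: percent inhibition as loss of matrix-bound fibronectin fluorescence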
# RAD52 inh – RAD52 DNA annealing inhibitors, primary screen, biochemical, FRET, single point, set 2. DNA repair protein RAD52 homolog (Homo sapiens), P43351. AID 651710, 2012. inhibition, % at 18.7 µM. recombinant RAD52 DNA annealing, FRET fluorescence. hit rate 0.46% among 360,000;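 active = every replicate showing at least 50% inhibition; inconclusive = mean inhibition at least 50% but not in every replicate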
# Target sequence (P43351 whole entry, looked up): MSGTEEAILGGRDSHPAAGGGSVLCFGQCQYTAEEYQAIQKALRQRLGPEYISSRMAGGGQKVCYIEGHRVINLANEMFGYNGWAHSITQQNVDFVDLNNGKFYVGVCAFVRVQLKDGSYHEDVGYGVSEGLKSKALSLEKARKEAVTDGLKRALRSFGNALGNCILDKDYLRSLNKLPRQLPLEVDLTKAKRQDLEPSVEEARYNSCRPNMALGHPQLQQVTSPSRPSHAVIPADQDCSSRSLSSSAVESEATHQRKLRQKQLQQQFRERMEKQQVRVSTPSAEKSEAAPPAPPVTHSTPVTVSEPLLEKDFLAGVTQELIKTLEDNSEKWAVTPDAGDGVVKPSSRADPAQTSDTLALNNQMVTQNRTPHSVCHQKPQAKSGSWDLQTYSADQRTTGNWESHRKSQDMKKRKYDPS
# Starred values were filed as active, the others as inactive; i = inactive; ? = inconclusive; . = no result shown; ! = a repeat was not active.
SMILES,PAX8 reporter,RAD54 inh,FN deposition inh,RAD52 inh
CN(C)CCCNC(=O)C[C@H]1C[C@H](C(=O)N2CCCCC2)[C@@]2(CCc3ccccc3)c3[nH]c4cc(-c5ccco5)ccc4c3CCN2C1=O,27,-9,20,75*
COc1ccc(-n2nc([N+](=O)[O-])c(=NCc3cccnc3)n2O)cc1,146*,-2,-9,-6
CNC[C@@H](Cc1ccccc1)NC[C@@H](CC1CCCCC1)NCCCc1ccccc1,74*,31,1,36
O=C(Nc1cccc(S(=O)(=O)NC2=NCCC2)c1)c1ccccc1OC(F)F,0,4,4,-8
CN(C)c1ccc(C=c2c3ccccc3n3c2cc(-c2ccccc2)[n+]3C)cc1,95*,.,-12,-12
CC(C)c1ccc(C2C3=C(COC3=O)Nc3cc4c(cc32)OCO4)cc1 (centres undefined),79*,2,14,-8
c1ccc2c(c1)[nH]c1c(N3CCCC3)ncnc12,.,40,.,.
C[C@H](CO)N1C[C@H](C)[C@H](CN(C)Cc2ccc(Cl)c(Cl)c2)Oc2c(NS(=O)(=O)c3ccc(Cl)cc3)cccc2C1=O,83*,6,.,8
O=C(Nc1ccc(N2CCN(C(=O)c3cccs3)CC2)cc1)c1ccco1,-3,-2,-1,-18
CCCCCCN(C(=O)CCl)c1ccccc1,104*,-7,-5,-14
O=C(C1=C[C@H](c2ccc(Br)cc2)C[C@H](OCc2ccc(CO)cc2)O1)N1CCCC1,-11,6,.,19
CC1CCC(NC(=O)c2ccc(Br)o2)CC1 (centres undefined),-31,11,2,-7
COCCNC(=S)Nc1ccc2nc(N3CCCC3)cc(C)c2c1,.,38,.,.
COc1cc(OC)cc(C2=Cc3ccc(OC)cc3C(CC(C)=O)N2c2ccc(C#CC3(N)CCCCC3)cc2)c1 (centres undefined),6,.,-9,-11
CCN(CC)CCn1c2c(c(SCC(=O)Nc3nc(C)cs3)nc1=O)CCC2,26,8,-3,-9
COc1ccc(/C=N/NC(=O)CCc2nc3ccccc3[nH]2)cc1,.,-16,.,.
COc1cc(/C=N/Nc2nnc3c(n2)[nH]c2ccccc23)ccc1O,80*,4,-16,-4
Cn1nnnc1Sc1ncnc2scc(-c3ccc(-c4ccccc4)cc3)c12,77*,2,12,-9
Cc1ccc(Nc2nc(NCCO)c3ccccc3n2)cc1C,-21,22,9,27
COc1ccc(N2C(c3ccsc3)=Cc3cc4c(cc3C2c2c[nH]c3ccccc23)OCO4)cc1 (centres undefined),73*,.,20,48
Fc1cccc(-c2ccc(C3[C@@H]4CN(Cc5ccccc5F)C[C@H]3N4)cc2)c1 (some centres undefined),-9,.,0,83*!
Cc1ccc(NC(=O)NC2=N/C(=C(/C#N)C(=O)N3CCCC3)c3ccccc32)cc1,-96,2,-5,.
COc1ccc(N(C)S(=O)(=O)c2ccc3c(c2)oc(=O)n3C)cc1,1,4,.,.
N#Cc1c(NCc2ccccc2)ccnc1Cl,-23,.,-1,-6
CN(C)CC#Cc1ccc([C@@H]2[C@@H](CO)N3CCCCN(CC4CC4)C[C@@H]23)cc1,-10,-3,.,71*
SMILES,PAX8 reporter,RAD54 inh,FN deposition inh,RAD52 inh
CC1CCC(C(C)C)C(OC(=O)Cn2c(-c3ccc(Br)cc3)[n+](C)c3ccccc32)C1 (centres undefined),100*,27,21,34
O=[N+]([O-])c1c(Nc2ccc(O)cc2)cc(Cl)c2nonc12,113*,19,54*,29
CSc1nnc2c3cc(F)ccc3n(Cc3ccccc3)c2n1,-14,-1,2,.
CCCCCC[n+]1ccccc1/C=C/c1ccc(N(C)C)cc1,98*,i,-135,i
O=C(/C=C/c1ccc(Cl)cc1Cl)N1CCN(c2ccccc2[N+](=O)[O-])CC1,119*,4,21,-7
COc1ccc(NC(=O)C(OC)c2ccccc2)cc1Cl (centres undefined),15,.,4,.
CC1C/C(=C/c2cccs2)C(=O)/C(=C/c2cccs2)C1 (centres undefined),72*,.,1,-76
COCC(=O)N(C)C[C@H]1Oc2cc(C#CCC3CCCC3)ccc2S(=O)(=O)N([C@H](C)CO)C[C@H]1C,69*,4,.,-7
COc1ccccc1-c1cc(NC=O)c2ncc(-c3ccc(F)cc3)n2c1,20,4,11,-61
COc1ccc(CN(C)C[C@H]2OCCCC[C@@H](C)Oc3ccc(NS(=O)(=O)c4ccc(OC)cc4)cc3C(=O)N([C@H](C)CO)C[C@@H]2C)cc1,-7,-17,4,.
CCOc1ccc(-n2c(SCC(=O)Nc3ccccc3C)n[nH]c2=O)cc1,.,1,.,.
COc1cccc(-c2csc3ncnc(Sc4nnnn4C)c23)c1,99*,-6,9,-16
COc1ccc(-c2ccc(C3[C@@H]4CN(Cc5cc(OC)cc(OC)c5)C[C@H]3N4)cc2)cc1 (some centres undefined),86*!,.,17,66*
C[C@@H]1CN([C@@H](C)CO)C(=O)c2cc(NC(=O)NC3CCCCC3)ccc2O[C@@H](C)CCCCO[C@H]1CN(C)C(=O)Nc1ccc2c(c1)OCO2,-3,-1,-12,.
Cc1cc(C)nc(SCc2ccc(C(=O)N/N=C/c3cccc(O)c3O)cc2)n1,68*,.,3,.
C[C@H]1CN([C@@H](C)CO)C(=O)c2cccc(NC(=O)NC3CCCCC3)c2O[C@H]1CN(C)S(=O)(=O)c1ccc(Cl)cc1,72*,0,5,-31
Cc1nnc(NC(=O)C2CCCCC2)s1,.,8,.,.
O=S(=O)(Nc1cccc(-c2cn3cccnc3n2)c1)c1ccc(F)cc1,77*,3,0,-32
